Experiment [1] relates to MT4. As to the kind of experiment: Dose required to reduce the viability of mock-infected cells by 50%, determined by MTT method. To be noted: Homo sapiens. The class given is functional. In short, it runs like this:
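Mock-infected MT-4 cells; value is the dose lowering cell viability by 50%, read out by MTT assay. Mean of at least two separate experiments.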

In experiment [2] the test system is MT4. In words: Dose required to achieve 50% protection of MT-4 cells from HIV-1(IIIB) induced cytopathogenicity, determined by […] method. The class given is functional, cell-based. To be noted: Homo sapiens. The gist of the method: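 MT-4 cells infected with HIV-1(IIIB); value is the dose giving 50% protection against virus-induced cytopathogenicity, read out by MTT viability assay. Mean of at least two separate experiments.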
Background: Cytopathic effects are the visible damage that an infection or toxin causes in cultured cells.

Experiment [3] relates to Human immunodeficiency virus 1. As to the kind of experiment: Selectivity index was measured as the ratio of CC50(HIV-1) to that of EC50(HIV-1); SI Selectivity Index. The class given is functional.
A short description of experiment [4]: Selectivity index was measured as the ratio of CC50(HIV-1) to that of EC50(HIV-1). The class given is functional.

Each structure is given as a SMILES string. Where only a bound is given, the exact number is not on record here.

By CC50 is commonly meant the concentration giving 50% cytotoxicity. A lower CC50 goes with greater toxicity to the cells. The term EC50 denotes the concentration needed to bring the measured effect to its halfway point. A lower EC50 goes with greater potency. In the experiment on MT4 [1], `CCN1C(=O)N(Cc2c(Cl)cccc2Cl)S(=O)(=O)c2cscc21` returned a CC50 of 74.1 µM. In addition, in the experiment with MT4 [2], the EC50 is above 74100 nM. Further, the SI in experiment [3] is listed as below 1.
In the experiment on MT4 [1], `CN1C(=O)N(Cc2ccc(Cl)cc2)S(=O)(=O)c2cscc21` showed a CC50 of 417 µM. Besides, in the experiment with MT4 [2], the EC50 is above 417000 nM. Also, the SI in experiment [3] is listed as below 1.
For `CCN1C(=O)N(CCc2ccccc2)S(=O)(=O)c2cscc21`, in that order: 330 µM, 8600 nM and 38.
For `N#CCN1C(=O)N(Cc2cccc(Br)c2)S(=O)(=O)c2cscc21`, in that order: 68.6 µM, 90 nM and 762.
`CCN1C(=O)N(Cc2ccccc2)S(=O)(=O)c2nn(C)cc21` registered a CC50 in the experiment on MT4 [1] of 321 µM. Further, the EC50 in the experiment on MT4 [2] was above 321000 nM. Also, the SI in experiment [3] is below 1.
The like results for `CCN1C(=O)N(Cc2ccccc2)S(=O)(=O)c2ccsc21` were, in that order, 374 µM, 20500 nM and 18.
For `Cc1ccnc2c1NC(=O)c1cccnc1N2C1CC1` [NEVIRAPINE], in that order: 683 µM, 30 nM and 22800.
With `N#CCN1C(=O)N(Cc2cccc(F)c2)S(=O)(=O)c2cscc21`, the CC50 in the experiment on MT4 [1] amounted to 93.6 µM. The same compound had an EC50 with MT4 [2] of 50 nM. In addition, in experiment [3], the SI was 1872.
The like results for `O=C1N(Cc2ccccc2Cl)c2cscc2S(=O)(=O)N1Cc1ccccc1` were, in that order, above 119 µM, 100 nM and above 1190.
For `CN1C(=O)N(Cc2c(Cl)cccc2Cl)S(=O)(=O)c2cscc21`, in that order: 528 µM, above 528000 nM and below 1.
For `CN1C(=O)N(Cc2ccccc2)S(=O)(=O)c2nn(C)cc21`, in that order: 498 µM, above 498000 nM and below 1.
Consider `N#CCN1C(=O)N(CCc2ccccc2)S(=O)(=O)c2cscc21`, for which the CC50 with MT4 [1] came to 40.3 µM. The compound also gave an EC50 in the experiment on MT4 [2] of 3600 nM. In experiment [3], the SI is 11.
For `N#CCN1C(=O)N(Cc2ccccc2)S(=O)(=O)c2cscc21`, in that order: 503 µM, 900 nM and 559.
As to `O=C1N(Cc2ccc(Cl)cc2)c2cscc2S(=O)(=O)N1Cc1ccccc1`, it took 18.6 µM to reach half-maximal cytotoxicity in the experiment with MT4 [1] (CC50). The compound also gave an EC50 with MT4 [2] of 1400 nM. Also, the SI in experiment [3] worked out at 13.
With `CN1C(=O)N(Cc2ccccc2)S(=O)(=O)c2ccsc21`, the CC50 in the experiment with MT4 [1] was above 811 µM. This compound returned an EC50 with MT4 [2] above 811000 nM.
In the experiment with MT4 [1], `N#CCN1C(=O)N(Cc2ccccn2)S(=O)(=O)c2cscc21` had a 50% cytotoxic concentration (CC50) above 374 µM. In the experiment with MT4 [2], the midpoint of the response, the EC50, lay at 1100 nM. Further, the SI in experiment [3] is reported as above 340.
The compound `CCCN1C(=O)N(Cc2ccccc2)S(=O)(=O)c2ccsc21` returned a CC50 in the experiment with MT4 [1] of 403 µM. The compound further yielded an EC50 in the experiment with MT4 [2] above 403000 nM.
The compound `CN1C(=O)N(Cc2ccccc2Cl)S(=O)(=O)c2cscc21` gave a CC50 with MT4 [1] of 446 µM. In the experiment with MT4 [2], this compound showed an EC50 above 446000 nM. Besides, the SI in experiment [3] is on record as below 1.
The compound `CCN1C(=O)N(Cc2ccccc2)S(=O)(=O)c2cscc21` had a CC50 in the experiment on MT4 [1] above 775 µM. Further, the EC50 with MT4 [2] is 2500 nM. The SI in experiment [3] is listed as above 310.
The like results for `O=C1N(Cc2ccccc2)c2cscc2S(=O)(=O)N1CCc1ccccc1` were, in that order, 226 µM, 10900 nM and 21.
The like results for `N#CCN1C(=O)N(Cc2cccnc2)S(=O)(=O)c2cscc21` were, in that order, above 150 µM, 200 nM and above 750.
For `C#CCN1C(=O)N(Cc2ccccc2)S(=O)(=O)c2cscc21`, in that order: above 376 µM, 1000 nM and above 376.
`O=C1N(Cc2cccc(Cl)c2)c2cscc2S(=O)(=O)N1Cc1ccccc1`: the CC50 in the experiment on MT4 [1] is above 119 µM. For the same compound, the EC50 in the experiment on MT4 [2] worked out at 800 nM. For the same compound, the SI in experiment [3] is listed as above 149.
For `CCN1C(=O)N(Cc2cccc(Cl)c2)S(=O)(=O)c2cscc21`, in that order: above 701 µM, 2100 nM and above 334.
The like results for `C#CCN1C(=O)N(Cc2cccc(Cl)c2)S(=O)(=O)c2cscc21` were, in that order, 65.7 µM, 100 nM and 657.
The like results for `N#CCN1C(=O)N(Cc2ccccc2)S(=O)(=O)c2sc(Cl)cc21` were, in that order, 152 µM, 24500 nM and 6.
On to `CCN1C(=O)N(Cc2ccccc2Cl)S(=O)(=O)c2cscc21`, for which the midpoint of cytotoxicity with MT4 [1], the CC50, lay at 605 µM. Also, the concentration giving a half-maximal response (EC50) in the experiment on MT4 [2] stood at 7300 nM. Further, the SI in experiment [3] came to 83.
As for `CCN1C(=O)N(Cc2ccccn2)S(=O)(=O)c2cscc21`, the CC50 in the experiment with MT4 [1] was above 387 µM. Further, the concentration for a half-maximal effect (EC50) with MT4 [2] stood at 41400 nM. Further, the SI in experiment [3] is recorded as above 9.
The like results for `N#CCN1C(=O)N(Cc2cc(F)cc(F)c2)S(=O)(=O)c2cscc21` were, in that order, 102 µM, 300 nM and 340.
For `O=C1N(Cc2ccccc2)c2cc(Cl)sc2S(=O)(=O)N1Cc1ccccc1`, in that order: above 119 µM, 4500 nM and above 26.
The like results for `O=C1N(Cc2ccccc2)c2cscc2S(=O)(=O)N1Cc1ccccc1` were, in that order, above 650 µM, 2200 nM and above 296.
As to `O=C1N(Cc2ccccc2)c2sccc2S(=O)(=O)N1Cc1ccccc1`, the CC50 in the experiment on MT4 [1] is above 650 µM. Besides, in the experiment with MT4 [2], the EC50 worked out at 8300 nM. In experiment [3], the SI is above 78.
For `CN1C(=O)N(Cc2ccccc2)S(=O)(=O)c2cscc21`, in that order: 528 µM, 2700 nM and 196.
`Cc1cn([C@H]2C[C@H](N=[N+]=[N-])[C@@H](CO)O2)c(=O)[nH]c1=O` [ZIDOVUDINE] had a CC50 in the experiment on MT4 [1] of 35.6 µM. This compound showed an EC50 in the experiment with MT4 [2] of 0.7 nM. The SI in experiment [4] is 50600.
In turn, `O=C1N(Cc2ccccc2)c2cscc2S(=O)(=O)N1Cc1ccccn1` had a CC50 with MT4 [1] of 166 µM. The EC50 in the experiment on MT4 [2] is 400 nM. For the same compound, the SI in experiment [3] amounted to 415.
The like results for `CCOC(=O)CN1C(=O)N(Cc2ccccc2)S(=O)(=O)c2cscc21` were, in that order, 130 µM, 7400 nM and 18.
For the compound `CN1C(=O)N(Cc2cccc(Cl)c2)S(=O)(=O)c2cscc21`, the CC50 in the experiment on MT4 [1] was above 729 µM. In the experiment on MT4 [2], this compound yielded an EC50 of 7600 nM. The SI in experiment [3] is listed as above 96.
In the experiment with MT4 [1], `CCN1C(=O)N(Cc2ccc(Cl)cc2)S(=O)(=O)c2cscc21` came in with a CC50 of 273 µM. Further, in the experiment with MT4 [2], the concentration for a half-maximal effect (EC50) was above 273000 nM. For the same compound, in experiment [3], the SI is recorded as below 1.
Regarding `N#CCN1C(=O)N(Cc2cccc(Cl)c2)S(=O)(=O)c2cscc21`, the half-maximal cytotoxic concentration (CC50) with MT4 [1] was above 340 µM. For the same compound, in the experiment on MT4 [2], the EC50 was determined as 90 nM. Moreover, in experiment [3], the SI is given as above 3778.
For `N#CCN1C(=O)N(Cc2ccccc2)S(=O)(=O)c2ccsc21`, in that order: 219 µM, 3000 nM and 73.

For the origin of these results see ChEMBL document CHEMBL1131141, “Novel 1,1,3-trioxo-2H,4H-thieno[3,4-e][1,2,4]thiadiazine derivatives as non-nucleoside reverse transcriptase inhibitors that inhibit human immunodeficiency virus type 1 replication” (J Med Chem, 1998).
